A short description of series [1]: folding enthalpy; higher = less favourable; fluorescence melt of hairpins on a sequencing array, two-state fit. The conditions noted are these: sodium 0.088 M. In a few lines: (§1)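 Folding enthalpy and melting temperature were estimated with bootstrapped two-state fits and combined across four replicates by inverse-variance weighting, with fitted temperatures raised by 9.35 °C to match UV melts. The data were Cy3 fluorescence of library hairpins, with annealed Cy3 and quencher oligos, on a sequenced MiSeq flow cell in 50 mM Na-HEPES pH 8.0, 25 mM NaCl, imaged in 2.5 °C steps up to 60 °C and normalised to pre-quench Cy3 and control constructs.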

Series [2] in a line: melting temperature; fluorescence melt of hairpins on a sequencing array, two-state fit, raised by 9.35 °C to match UV melts. The conditions noted are these: sodium 0.088 M. Put shortly:
as §1

Turning to GTAGTAGGAAACTACCAC ((.((((....)))).)), the folding enthalpy in series [1] was -17.2 kcal/mol. The Tm in series [2] was determined as 32.2 °C.
The corresponding values for GATCTTTTTAAAGATC ((((((....)))))) are -41.4 kcal/mol and 49.6 °C.
For GATGAGCGAAAGCTATC (((.(((....)))))), in that order: -14.7 kcal/mol and 35.1 °C.
For GCAGCCTCGAAAGAGTGC (((..(((....)))))), in that order: -15.5 kcal/mol and 37 °C.
Take GCAGACGAAAGTCGGTGC ((((((....)))..))): the folding enthalpy in series [1] is -19.3 kcal/mol. Also, in series [2], the Tm was 50.2 °C.
For GATCACGGATGTGATC ((((((....)))))), in that order: -37.1 kcal/mol and 67.5 °C.
As to TACCTGAAAAGGTA (((((....))))), in series [1], the folding enthalpy is -14.8 kcal/mol. Besides, the Tm in series [2] turned out to be 41.3 °C.
For GCCAAAGGAAACCTTGGC (((((.(....).))))), in that order: -29 kcal/mol and 48.1 °C.
For GATCTGCACACAGATC ((((((....)))))), in that order: -43.9 kcal/mol and 51.6 °C.
The corresponding values for GCTCCGCGAAAGCCAAGC (((..((....))..))) are -8.28 kcal/mol and 26.1 °C.
GATCGCGTGTGCGATC ((((((....)))))): in series [1], the folding enthalpy was -29.3 kcal/mol. Besides, the Tm in series [2] amounted to 68.5 °C.
The corresponding values for GACCGGGGAAACCCGATC ((.((((....)))).)) are -19.9 kcal/mol and 44 °C.
For GCTGTGAAAACAGC (((((....))))), in that order: -30.2 kcal/mol and 63.3 °C.
The corresponding values for GCAGCGCGAAAGCTCGGC ((.(.((....)).).)) are -20.9 kcal/mol and 42.9 °C.
For GCGATCTATCGC ((((....)))), the folding enthalpy in series [1] is -31 kcal/mol. In series [2], the Tm is 55.5 °C.
As to GTTGAGGGAAACCTCGAC ((.((((....)))).)), the folding enthalpy in series [1] was -29.5 kcal/mol. Besides, the Tm in series [2] was found to be 49.8 °C.
For the sequence GGACGCGAAAGCGGGTCC ((((((....)))..))), the folding enthalpy in series [1] is -14 kcal/mol. Moreover, the Tm in series [2] is 54.2 °C.
GATCGACGGATCGATC ((((((....)))))): the folding enthalpy in series [1] was -29 kcal/mol. Moreover, in series [2], the Tm stood at 51.1 °C.
GCAGACGAAAGTCTGTGC ((((((....)))..))): in series [1], the folding enthalpy is -22.2 kcal/mol. Besides, in series [2], the Tm came out at 61.3 °C.
As to GATCAACTTATTGATC ((((((....)))))), in series [1], the folding enthalpy was -35.4 kcal/mol. Further, the Tm in series [2] turned out to be 43 °C.
For GATCGTATAGACGATC ((((((....)))))), in that order: -38.1 kcal/mol and 53 °C.
The corresponding values for GTACTGTCGAAAGACTAC (((..(((....)))))) are -10.3 kcal/mol and 26.4 °C.
For GCTGACGAAAGTCTCAGC ((((((....)))..))), in that order: -20.9 kcal/mol and 40.9 °C.
In the case of GTGAAGGGAAACTTTCAC (((((.(....).))))), the folding enthalpy in series [1] was -24.8 kcal/mol. Also, the Tm in series [2] came to 40.2 °C.
With GATCGTCTAAACGATC ((((((....)))))), in series [1], the folding enthalpy was -43 kcal/mol. Besides, the Tm in series [2] was 56.1 °C.
For GTCTACGAAAGTACAGAC ((((((....)))..))), in that order: -18.1 kcal/mol and 33.4 °C.
For GACAACGAAAGTTCAGTC ((((((....)))..))), in that order: -14.7 kcal/mol and 27.6 °C.
For GAGTCCGGAAACGGGCTC (((.(((....))).))), in that order: -33 kcal/mol and 63.3 °C.
Turning to GAGGTAGGAAACTATCTC (((.(((....))).))), the folding enthalpy in series [1] is -26.6 kcal/mol. Moreover, in series [2], the Tm is 38.7 °C.
Turning to GGTGTACGAAAGTAGACC (((.(((....))).))), in series [1], the folding enthalpy was -38.3 kcal/mol. Moreover, in series [2], the Tm was found to be 52.2 °C.
For GCAACCGAAAGGTGTTGC ((((((....)))..))), in that order: -19 kcal/mol and 50 °C.
The corresponding values for GTAGTGCGAAAGCATTAC (((.(((....))).))) are -25.6 kcal/mol and 51 °C.
The corresponding values for GGGACCGAAAGGTTGCCC ((((((....)))..))) are -14.5 kcal/mol and 37.6 °C.
As to GAGCCCGAAAGGGTGCTC ((((((....)))..))), the folding enthalpy in series [1] is -18.6 kcal/mol. For the same sequence, the Tm in series [2] stood at 52.1 °C.
Consider GGAGGGCGAAAGCCATCC (((.(((....))).))), for which, in series [1], the folding enthalpy was -33.8 kcal/mol. The Tm in series [2] was found to be 66.3 °C.
The corresponding values for GTTTGTCGAAAGACCAAC (((.(((....))).))) are -26.1 kcal/mol and 37.9 °C.
The corresponding values for GCCAACGAAAGTTGGGC ((((((....))).))) are -14.2 kcal/mol and 65.7 °C.
For the sequence GATCGTCTGGACGATC ((((((....)))))), the folding enthalpy in series [1] was -42.6 kcal/mol. The Tm in series [2] was 57.5 °C.
For GTGAGTCCGAAAGGACAC (((..(((....)))))), in that order: -13.1 kcal/mol and 49.6 °C.
On to GCGGGCCCGAAAGGGCGC (((..(((....)))))), for which, in series [1], the folding enthalpy was -8.34 kcal/mol. The Tm in series [2] was found to be 58 °C.
The corresponding values for GCACTAGGAAACTAGTGC (((((((....))))))) are -36.2 kcal/mol and 62.8 °C.
As to GATCGTCTTGACGATC ((((((....)))))), the folding enthalpy in series [1] is -35.9 kcal/mol. Also, the Tm in series [2] turned out to be 66.3 °C.
The corresponding values for GATCTGGTCACAGATC ((((((....)))))) are -40.3 kcal/mol and 62.1 °C.
In the case of GGGGATCGAAAGATTCCC (((.(((....))).))), the folding enthalpy in series [1] is -53.6 kcal/mol. Moreover, the Tm in series [2] worked out at 57.5 °C.
CGATACGGAAACGTTCG (((.(((....)))))): in series [1], the folding enthalpy is -28.6 kcal/mol. The Tm in series [2] came to 42.3 °C.
The corresponding values for CGCGCGGAAACGCTTGCG ((((((....)))..))) are -21.5 kcal/mol and 49.4 °C.
In the case of GTGTCCGGAAACGGGTAC ((..(((....)))..)), the folding enthalpy in series [1] is -20 kcal/mol. Further, the Tm in series [2] was found to be 42.4 °C.
The corresponding values for GGCATTCGAAAGAACGCC (((.(((....))).))) are -45.2 kcal/mol and 50.6 °C.
The corresponding values for GCTAAGCGAAAGCTGAGC (((.(((....))).))) are -42.3 kcal/mol and 56.1 °C.
Regarding GAGAGTGGAAACATTCTC ((((.((....)).)))), the folding enthalpy in series [1] is -32.6 kcal/mol. Besides, the Tm in series [2] was 38.5 °C.
Regarding GGCTCAGGAAACTGAACC ((.((((....)))).)), the folding enthalpy in series [1] is -32.3 kcal/mol. For the same sequence, the Tm in series [2] amounted to 41.8 °C.
Consider GTAGCCGAAAGGCGGTAC ((((((....)))..))), for which the folding enthalpy in series [1] is -9.4 kcal/mol. Further, in series [2], the Tm was 41.2 °C.
For GCGTCAGAACGC ((((....)))), in that order: -23.6 kcal/mol and 52 °C.
The corresponding values for GGGAGAGGAAACCCTCCC (((((.(....).))))) are -28.6 kcal/mol and 47.6 °C.
The corresponding values for GTCTGAGGAAACTTGGAC (((..((....))..))) are -15.9 kcal/mol and 31.7 °C.

Values taken from the array DNA melting data of Ke et al. (doi:10.1101/2024.01.08.574731).
